CHRM4 PAM: human M4 muscarinic receptor positive allosteric modulators, primary screen, CHO-K1 cells, Fluo-8 calcium fluorescence | CHO-K1 hM4/Gqi5, ACh EC20; 0% = ACh EC20, 100% = maximal ACh | activation, % at 3 µM | Muscarinic acetylcholine receptor M4 (Homo sapiens), P08173 | AID 624126, 2012 | 0.4% of 360,000 active;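 active = activation above its plate's cutoff, the mean activation of sample wells plus 3 SD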
TAAR1 agonist: human TAAR1 agonists, primary screen, Fluo-8 calcium fluorescence, CHO RD-HGA16 cells. vehicle wells 0%, saturating PEA agonist 100%. 0.99% of 360,000 active. AID 624467, 2012. activation, % at 3 µM;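 active = activation above the mean activation of all test compounds in the run plus 3 SD, cut at about 38% in these data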
Target sequence (Q96RJ0 whole entry, looked up): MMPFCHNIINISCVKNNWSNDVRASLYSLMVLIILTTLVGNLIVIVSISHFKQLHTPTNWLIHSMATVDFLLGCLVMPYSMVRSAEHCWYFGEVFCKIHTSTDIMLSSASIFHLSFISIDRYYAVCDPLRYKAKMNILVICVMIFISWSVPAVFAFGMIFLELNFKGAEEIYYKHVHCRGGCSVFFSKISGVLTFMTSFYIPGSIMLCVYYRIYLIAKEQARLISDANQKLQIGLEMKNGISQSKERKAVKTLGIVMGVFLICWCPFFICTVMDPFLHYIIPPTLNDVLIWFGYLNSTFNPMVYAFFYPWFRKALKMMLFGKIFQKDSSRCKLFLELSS
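test system = CHO RD-HGA16 cells carrying human TAAR1 plus Gα16 | schedule = 17-24 h seeding, 75 min 37 °C dye, 30 min RT | compound dosing = 3 µM single concentration | control set = DMSO and PEA EC100 | replicates = n 1 | signal = Fluo-8 fluorescence, 5 s baseline then 140 s kinetic read | measure = percent activation vs PEA EC100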
TAAR1 antag: human TAAR1 antagonists, primary screen, Fluo-8 calcium fluorescence, CHO RD-HGA16 cells; Trace amine-associated receptor 1 (Homo sapiens), Q96RJ0; antagonist; inhibition, % at 3 µM; 1.5% of 360,000 active;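 active = inhibition above a per-plate cutoff, the mean inhibition of test compounds on that plate plus 3 SD, cut at about 49% in these data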;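 note: 0% = DMSO plus EC80 beta-PEA response and 100% = DMSO alone without agonist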
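Test system: hTAAR1-expressing CHO RD-HGA16 cells, Gα16-coupled; Probe or stimulus: EC80 β-phenethylamine stimulus; Compound dosing: single nominal final test compound concentration of 3 µM; Timing: 140 s kinetic read after compound, 140 s after agonist; Signal: Fluo-8 calcium-sensitive fluorescence; Measure: % inhibition of agonist calcium response; Controls: DMSO and EC80 PEA controls.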
CHRM4 antagonist: human M4 muscarinic receptor antagonists, primary screen, CHO cells, Fluo-8 calcium fluorescence | Muscarinic acetylcholine receptor M4 (Homo sapiens), P08173 | CHO-hM4 cells, ACh EC80 | inhibition, % at 3 µM | 0.73% of 360,000 active;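 active = inhibition above its plate's cutoff, the mean inhibition of sample wells plus 3 SD, cut at about 27% in these data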;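 note: 0% = acetylcholine EC80 with DMSO and 100% = DMSO without agonist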
CHRM4 agonist: human M4 muscarinic receptor agonists, primary screen, CHO-K1 cells, Fluo-8 calcium fluorescence; Muscarinic acetylcholine receptor M4 (Homo sapiens), P08173; AID 624127, 2012; 0.14% of 360,000 active; CHO-K1 hM4/Gqi5; vehicle 0%, full acetylcholine response 100%; activation, % at 3 µM;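 active = activation above the run mean over all test wells plus 3 SD, cut at about 32% in these data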;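 note: peak over basal fluorescence ratio per well then scaled between controls; 0% = DMSO wells and 100% = acetylcholine at EC100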
Starred values were filed as active, the others as inactive; . = no result given. An excerpt weighted towards active compounds, which were near 3% of everything screened.

SMILES	CHRM4 PAM	TAAR1 agonist	TAAR1 antag	CHRM4 antagonist	CHRM4 agonist
COCCNC(=O)C(c1ccc(F)cc1)N(C(=O)CCC(=O)Nc1ccccn1)c1ccc(C)cc1 (configuration not stated)	30.3*	3.8	-13.5	22.8	15.7
NC(c1csc(Nc2nncc3ccccc23)n1)c1ccccc1Cl (configuration not stated)	6.8	50.5*	39.9	8.9	14.1
O=C(NCc1ccc(F)cc1)c1ccc(N2CCc3ccccc32)c([N+](=O)[O-])c1	-11.8	0.1	51.5*	7.2	7.4
COc1cc(OC)cc(C(=O)NCC(=O)OCC(=O)/C=C2/N(C)c3ccccc3C2(C)C)c1	-20.9	4.4	36.7	7.8	16.5
CC(=O)OCC(=O)[C@@]1(OC(C)=O)[C@@H](C)C[C@H]2[C@@H]3C[C@H](F)C4=CC(=O)C=C[C@]4(C)[C@@]3(F)[C@@H](O)C[C@@]21C	-15.3	2.8	0.2	41.3*	1.4
CCn1nc(C(=O)N2CCN(Cc3nc4ccccc4s3)CC2)c2ccccc2c1=O	-14.2	32.9	56.9*	35.4*	21.8
COc1ccc(CCNC(=O)c2ccccc2NC(=O)CN2CCN(c3ccccc3O)CC2)cc1	-6.4	14.5	64.0*	25.2	22.2
C=CCOC(=O)Nc1nc(CCNC(=O)OCc2ccccc2)c(C(=O)O)s1	14.8	0.9	-4.6	-3.8	2.3
CCOC(=O)N[C@@H](Cc1cccnc1)C(=O)N1CCC[C@H]1C(=O)NC1CCCC1	.	3.2	-11.9	.	.
C=CCCC1CN(Cc2ccc(OC)cc2)S(=O)(=O)c2c(cccc2N(C)S(=O)(=O)c2ccc(C)cc2)O1 (configuration not stated)	.	-0.5	-2.6	.	.
CCOC(=O)C1CCCN(C(=S)Nc2ccc(S(=O)(=O)N3CCOCC3)cc2)C1 (configuration not stated)	-4.2	46.3*	33.5	0.5	6.0
Cn1c(=O)[nH]c(=O)c2c1nc(N1CCCCC1)n2CCSc1nc2ccccc2o1	-13.3	1.0	-29.2	81.1*	0.2
C=CC[C@@H](CC(=O)N(CCO)Cc1ccccc1)C(=O)N[C@@H](COC(=O)[C@H](CC=C)CC(=O)OC(C)(C)C)Cc1c[nH]c2ccccc12	-2.0	8.7	25.4	1.5	5.3
CCCCNC(=O)c1nc(C2CCN(S(=O)(=O)c3ccccc3C(F)(F)F)CC2)oc1-c1cccc(C(F)(F)F)c1	3.8	0.7	11.8	-1.0	2.4
COc1ccccc1N1C(=O)C2C(C(=O)c3ccccc3)=NN(c3ccc(C)cc3)C2C1=O (configuration not stated)	-7.7	18.6	1.8	0.3	1.2
COc1cc(/C=N/N2C(=O)CSC2=S)cc(Br)c1O	-30.4	62.3*	32.4	8.5	69.4*
Cc1cc(O)cc(=O)n1-c1cccc(Br)c1	.	0.8	-20.0	.	.
COc1ccc(N2CCN(C(=O)CCCCCn3c(=S)[nH]c4ccc(N5CCOCC5)cc4c3=O)CC2)cc1	-3.5	8.8	56.1*	3.4	12.9
Oc1ccccc1NCC(O)Cn1ccc2ccccc21 (configuration not stated)	17.8	10.7	32.0	35.1*	2.9
CCOC(=O)C1=C(C(=O)OCC)C2N(Cc3ccc(C(F)(F)F)cc3)c3ccccc3[C@@]23C[C@@H](C(=O)OC)N(S(=O)(=O)c2ccccc2C)C3=N1 (some centres not stated)	.	1.4	-33.6	.	.
COC(=O)[C@]12CCCCC=C1N(Cc1cccc3ccccc13)C(=O)[C@H](CC(=O)NCc1ccc(OC)c(OC)c1)C2	-6.4	27.2	49.1*	12.0	19.7
C[C@@H]1CN([C@@H](C)CO)C(=O)CCCn2cc(nn2)CO[C@H]1CN(C)C(=O)Nc1cccc(Oc2ccccn2)c1	.	6.5	0.4	.	.
CCc1nc2ccc(C(=O)Nc3ccc(C(N)=O)cc3)cn2c1N(CCC(C)C)CCN(C)C	-2.4	0.5	-6.3	-6.0	0.2
COc1ccc(-c2nc3ccccn3c2NC2CCCCC2)cc1SC1CCCCC1	-11.6	2.1	24.3	28.5*	2.9
CSc1ccc(C(=O)C2CCCN(Cc3ccc(N4CCNC4=O)cc3)C2)cc1 (configuration not stated)	-21.8	1.9	-32.8	70.3*	1.6
SMILES	CHRM4 PAM	TAAR1 agonist	TAAR1 antag	CHRM4 antagonist	CHRM4 agonist
CCc1ccc(Nc2nnc(SCC(=O)Nc3sccc3C(N)=O)s2)cc1	-18.1	14.9	38.8	9.2	11.2
Cc1ccc(-n2ccnc(SCC(=O)NCCc3ccccc3)c2=O)cc1F	-0.6	37.5*	-36.9	-4.0	2.1
CC[C@@]12C(=O)N(c3cccc(Cl)c3)C(=O)N1[C@H](c1ccc(Br)cc1)[C@@H]1C(=O)N(C(C)(C)C)C(=O)[C@@H]12	27.6*	5.4	9.5	-9.5	3.3
CCOC(=O)C1CCCN(CC(=O)Nc2cc(C)cc(C)c2)C1 (configuration not stated)	2.2	0.4	-5.5	-4.7	0.1
COc1ccccc1N1CCN(CC(=O)Nc2ccccc2C(=O)NC(C)c2ccccc2)CC1 (configuration not stated)	-10.8	32.2	58.7*	19.5	22.6
CC(=O)N1CCN(c2ccc(N3CCN(C(C)=O)[C@H](C)C3)c(C)c2)[C@H](C)C1	.	1.9	-18.3	.	.
COC(=O)C1=C(C)N(Cc2ccccc2)C(=NCC(C)C)N[C@H]1c1cccc(F)c1	9.2	44.4*	40.2	6.5	23.9
COc1cc(OC)cc(C2=Cc3ccccc3C(CC(=O)c3ccco3)N2c2ccc(-c3cccnc3)cc2)c1 (configuration not stated)	-4.4	1.0	-36.1	-13.8	-0.3
COc1cccc(NC(=O)N(C)C[C@@H]2OCc3cnnn3CCCC(=O)N([C@@H](C)CO)C[C@H]2C)c1	-1.9	-0.6	3.4	-2.0	-0.1
O=C(C=Cc1ccc2c(c1)OCO2)c1ccccc1	-1.5	-0.1	2.4	-4.2	0.6
CCCCOCCCNC(=O)C[C@@H]1C[C@@]2(C(=O)OCC)CCC=C2N(Cc2ccc(Cl)cc2Cl)C1=O	-2.7	0.1	-32.2	5.0	-0.7
CN(c1ccccc1)S(=O)(=O)c1ccc(-c2ccccc2)cc1	-4.4	5.7	51.8*	-4.4	0.9
CC(CSC(=O)c1ccccc1)C(=O)N1c2ccccc2CC1C(=O)O (configuration not stated)	0.3	0.2	-21.4	7.3	-0.5
COc1cc(NC(=O)NCCN2CCN(c3ccc(Cl)cc3)CC2)ccc1C	-0.2	48.1*	36.0	-5.6	9.8
O=C(CN(Cc1ccccc1Cl)C(=O)c1csnn1)NCCc1ccccc1	-7.0	1.1	0.5	11.7	3.1
O=C(Cn1nc(-c2ccccc2)c2ccccc2c1=O)Nc1ccc(F)cc1	1.4	7.7	-34.4	-0.6	0.4
O=C(/C=C/c1cccc([N+](=O)[O-])c1)c1ccc([N+](=O)[O-])o1	14.3	49.8*	68.0*	2.3	3.7
CCOC(=O)c1sc(NC(=O)Nc2cccc(Cl)c2)cc1C	-24.2	7.2	48.1	37.5*	17.0
COC(=O)C1=C(C)N(C)C(=NCc2ccccc2C(F)(F)F)NC1CCc1ccccc1 (configuration not stated)	.	4.1	-0.3	.	.

High-throughput results deposited in PubChem BioAssay by The Scripps Research Institute Molecular Screening Center.
